Yeast life ext = yeast lifespan extension; S. cerevisiae growth with nicotinamide, OD615; deaD strain in restrictive glucose medium; inhibition of the nicotinamide effect, % at 10 µM; actives 0.68% (n = 130,000); AID 775;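 active = inhibition above a set limit, placed 3 SD over the median of all compounds, cut at about 26% in these data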;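 note: 0% = nicotinamide-treated wells and 100% = cells grown without nicotinamide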
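System: DeaD-strain S. cerevisiae / Buffer or medium: CSMM-D, restrictive glucose (dextrose) synthetic minimal medium / Probe or stimulus: nicotinamide, 1.5 mM, co-present with compound / Compound: one concentration, 10 µM, DMSO 0.25% / Incubation: 48 h compound exposure at 30 °C, humidified / Technique: optical density (absorbance) at 615 nm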
BB579 growth dn = yeast BB579 growth reduction in restrictive medium; S. cerevisiae BB579 growth, OD615, 48 h; inhibition, % at 10 µM; actives 0.51% (n = 140,000); AID 804;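 active = inhibition above a set limit, 3 SD over the mean compound inhibition, cut at about 44% in these data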
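Material: Saccharomyces cerevisiae DeaD strain BB579, replicative lifespan model yeast; buffer or medium: CSMM-D restrictive synthetic medium containing dextrose (glucose); compound: 10 µM single dose, DMSO 0.25%; timing: 48 h compound exposure at 30 °C after 4 h preincubation; signal: turbidity as optical density at 615 nm; benchmarks: positive control amphotericin B 10 µg/mL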
RAM network inh = blocks the yeast RAM network; S. cerevisiae dse1pr::URA3 reporter, 5-FOA growth OD615, 2 d; analog-sensitive cbk1-as2 kinase mutant strain; inhibition, % at 50 µM; actives 1.8% (n = 190,000);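 active = inhibition above a set limit, 3 SD over mean compound inhibition, cut at about 8.4% in these data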;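 note: 0% = DMSO-only wells with no growth and 100% = 10 µM 1-NA-PP1 full growth; inhibition rescues growth on 5-FOA so higher OD means more RAM inhibition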
Numbers without * were called inactive; . = no result shown. Hits are enriched below; roughly 2.6% of the tested compounds scored in any of these assays.

SMILES | Yeast life ext | BB579 growth dn | RAM network inh
COCCNC(=O)NC12CC3(C)CC(C)(CC(C)(C3)C1)C2 | . | . | -1
CCOC(=O)CCSCC(=O)N1N=C(c2cccs2)CC1c1ccc(C)cc1 (stereo unspecified) | 10 | -33 | 9.3*
COc1ccc(CC(=O)NNC(=S)Nc2ccccc2)cc1Cl | . | . | -1
Cc1ccc(-c2cc3nc(C)cc(C)n3n2)cc1 | . | . | 1
COc1ccc(-n2nc(C(=O)NCc3ccco3)c3c4ccccc4n(C)c3c2=O)cc1Cl | 6 | -33 | 9.8*
CC(=O)N1CCN(C(=S)NCc2ccccc2)CC1 | 5 | -32 | 1
Cc1ccc(OC(=O)c2oc3ccc(F)cc3c2C)c(C)c1 | -13 | -43 | 4
COc1ccccc1CN(C)CC(=O)NC1CCCc2ccccc21 (stereo unspecified) | . | . | 0
O=C(Nc1ccccc1)C1=C[C@@H](C2CC2)C[C@@H](OCc2ccc(CO)cc2)O1 | . | . | -1
CC(C)c1ccccc1NC(=O)C1CN(S(=O)(=O)c2ccccc2)CCN1S(=O)(=O)c1ccccc1 (stereo unspecified) | 2 | -29 | 8.6*
O=C(CCc1nnc(CCCc2ccccc2)o1)NCCN1CCOC1=O | . | . | 0
CCn1ccnc1CN(C)Cc1nc(Cc2cccc(C(F)(F)F)c2)no1 | . | . | 0
COc1cc(/C=C(\C#N)c2nc3c(s2)CCCC3)ccc1O | -9 | -6 | 9.6*
CC(/C=C1\N=C(SCc2ccccc2)SC1=O)=C\c1ccccc1 | 1 | -17 | 9.9*
COc1ccc(N2CCN(C(=O)C(Cc3ccccc3)n3cccc3)CC2)cc1 (stereo unspecified) | 3 | -23 | 3
O=C(Nc1nnc(-c2ccc(F)cc2)o1)c1cc(Cl)sc1Cl | -4 | 66* | -1
Cc1cc(C)nc(N/N=C2/CCCC/C2=C\c2ccccc2)n1 | . | . | 0
Clc1cccc(Cl)c1CSc1nnc(/C=C/c2ccccc2)o1 | 1 | -59 | 11*
CSc1ccc(C(=O)C2CCCN(S(=O)(=O)N(C)C)C2)cc1 (stereo unspecified) | . | . | 10*
COc1ccc2nc(NC(=O)c3cccnc3SC)sc2c1 | -7 | -12 | -3
C/C(=N\NC(=O)c1ccccc1O)C1C(=O)c2ccccc2C1=O | 98* | -49 | 3
Cc1nn(-c2ccc(F)cc2)c(Cl)c1/C=C/C(=O)N1CCNC(=O)C1 | . | . | 0
COc1ccc([N+](=O)[O-])cc1NC(=O)CC1SC(=Nc2cccc(C)c2C)N(/N=C/c2cccc(OC)c2OC)C1=O (stereo unspecified) | . | . | 10*
CCOc1cccc(C(=O)Nc2ccc3oc(Cc4ccc(Cl)cc4)nc3c2)c1 | -4 | -40 | 11*
Cc1cc(Cl)ccc1OC(C)C(=O)Nc1ccc([N+](=O)[O-])cn1 (stereo unspecified) | 5 | -39 | 5
SMILES | Yeast life ext | BB579 growth dn | RAM network inh
CCn1c(C)c(C2=CCN(S(=O)(=O)c3ccccc3)CC2)c2ccccc21 | 2 | -39 | 4
COC(=O)c1sc(S(=O)(=O)Nc2ccc3cn[nH]c3c2)c(C(=O)OC)c1C | -9 | -35 | 4
COc1cccc(-c2cc(C(=O)Nc3cccc(O)c3)no2)c1 | -19 | -6 | 9.2*
O=C(OCC(=O)c1c[nH]c2ccccc12)c1ccc([N+](=O)[O-])s1 | . | . | 1
O=C1ON=C(c2ccccc2)/C1=C/c1cccnc1 | . | . | 0
CC(C(=O)NCc1ccco1)n1cc([N+](=O)[O-])cn1 (stereo unspecified) | . | . | 1
Nc1nc(-c2ccccc2)c(N=Nc2cccc3ccccc23)s1 | 3 | -38 | 5
CCOC(=O)c1c(NC(=S)Nc2ccc(Cl)cc2)sc(C)c1C | -8 | -42 | 5
CC(=O)N1CCc2ccc(S(=O)(=O)N3CCN(C)CC3)cc21 | 16 | 1 | 1
COc1ccc(NC(=O)CN2CCC(C(N)=O)(N3CCCCC3)CC2)c(OC)c1 | . | . | 1
O=C(Nc1ccc(O)cc1)C1CCCO1 (stereo unspecified) | 53* | -10 | 1
CCCn1nc(C(=O)Nc2cccc(C(=O)OC)c2)c2ccccc2c1=O | -19 | -28 | 8.9*
Nc1c(Cl)ncnc1N/N=C/c1ccc2ccccc2n1 | 19 | -7 | 0
N#CC(C#N)C(c1ccsc1)c1c(-c2ccccc2)[nH][nH]c1=O (stereo unspecified) | 40* | -62 | 2
CCOc1cc(NC(=S)NCCCN2CCOCC2)c(OCC)cc1NC(=O)c1ccc(C)cc1 | . | . | 1
Cc1cc(NC(=O)CN2C(=O)NC(C)(c3ccc(Cl)cc3)C2=O)no1 (stereo unspecified) | . | . | -1
CC(c1nccs1)N(C)c1nc2nonc2nc1N(C)C (stereo unspecified) | . | . | 2
O=C(CSc1nc2ccccc2[nH]1)Nc1nc(-c2ccc(Br)cc2)cs1 | 9 | -20 | 6
COc1cccc(C(=O)/C=C/Nc2ccc(S(=O)(=O)Nc3onc(C)c3C)cc2)c1 | 3 | -50 | 8.9*
CCCCCCn1c(=O)c(-c2ccccc2)c(O)c2ccccc21 | -1 | 34 | 9.5*
CN(C(=S)SCc1ccccc1)C1CCS(=O)(=O)C1 (stereo unspecified) | . | . | 1
O=C(COC(=O)Cc1ccc(Cl)cc1)Nc1ccc(OC(F)F)cc1 | -6 | -10 | 0
Cc1sc2nc(SCc3nc4ccccc4[nH]3)n(Cc3ccco3)c(=O)c2c1C | -9 | -20 | 2
CC(=C/c1ccccc1)/C=C1/SC(N2CCOCC2)=NC1=O | -29 | -22 | 1
CCOC(=O)c1cc2occc2n1CC(=O)N1CCOCC1 | -7 | -12 | 1
SMILES | Yeast life ext | BB579 growth dn | RAM network inh
NS(=O)(=O)c1ccc(CCNC(=O)c2ccc(C#CC3(O)CCCCC3)cc2)cc1 | . | . | 1
CCOC(=O)C1C(=O)C(C(C)=O)C(=O)CC1CC(C)SCC (stereo unspecified) | 93* | -50 | -2
C(=N\n1c2ccccc2c2ccccc21)/c1ccccc1 | 1 | -15 | 8
CCN(CC)C(=O)C1=C(C)NC(=S)NC1c1ccc(C)s1 (stereo unspecified) | . | . | 1
Cc1ccccc1NC(=O)CSc1ccsc1[N+](=O)[O-] | 0 | -17 | 3
O=C(Nc1ccc2c(c1)OCO2)C1CCN(S(=O)(=O)c2ccc3c(c2)OCCO3)CC1 | -10 | -29 | 5
CCN(CC)C(=O)Cn1c(=O)n(CCCC(=O)NCc2ccccc2)c(=O)c2sccc21 | . | . | 1
CC(C)C1=NN(C(=O)c2ccccc2)C(O)(C(C)(C)C)C1 (stereo unspecified) | -6 | -6 | 0
O=C(Cc1ccc(Cl)cc1)N/N=C/c1ccncc1 | . | . | 2
COc1ccc(-c2cc(C(F)(F)F)n3nc(C(=O)Nc4c(C)n(C)n(-c5ccccc5)c4=O)cc3n2)cc1 | . | . | 3
Cc1ccccc1N1C(=O)c2ccccc2N2C(=O)c3ccccc3C12 (stereo unspecified) | -1 | -23 | 1
CCCCOc1ccc(/C=C/C(=O)NC2=Nc3ccccc3NC(C)=C2C(=O)OCC)cc1OC | . | . | 3
O=C(Nc1ccc(S(=O)(=O)NCc2ccco2)cc1)C1CCCCC1 | . | . | 3
O=C1CN2NC(=S)N(c3ccccc3)C2=CN1c1ccc(Cl)cc1 | . | . | 1
O=[N+]([O-])c1ccc(-c2cn(-c3ccccc3)c(=S)[nH]2)cc1 | 5 | -48 | 10*
CC1CN(c2oc(Cc3cccc4ccccc34)nc2C#N)CC(C)O1 (stereo unspecified) | -13 | -4 | 9.9*
CCOc1ccc(N=Nc2cc(C(C)C)ccc2O)cc1 | -4 | -48 | 10*

Screens as filed in PubChem BioAssay.
